Results published in ChEMBL document CHEMBL1128288, “7-Azetidinylquinolones as antibacterial agents. 3. Synthesis, properties and structure-activity relationships of the stereoisomers containing a 7-(3-amino-2-methyl-1-azetidinyl) moiety” (J Med Chem, 1995).
In brackets after ≈: the same amount, converted by molar mass.

Columns and labels:
Format in all cases: functional
Bacillus cereus = experiment: In vitro antibacterial activity measured as minimum inhibitory concentration was evaluated on Bacillus cereus ATCC 11778 (Bc).
Procedure, shortened: (§1)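 Serial 2-fold agar dilution in Mueller Hinton medium, run side by side with reference quinolones. Inoculum 10^5 cfu/mL; compound range 0.007–16 µg/mL.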

Bacillus subtilis = experiment: In vitro antibacterial activity measured as minimum inhibitory concentration was evaluated on Bacillus subtilis ATCC 6633(Bs).; procedure, shortened: as §1
Enterobacter cloacae = experiment: In vitro antibacterial activity measured as minimum inhibitory concentration, was evaluated on Enterobacter cloacae ATCC 23355 (Ecl).
Klebsiella pneumoniae = experiment: In vitro antibacterial activity measured as minimum inhibitory concentration was evaluated on klebsiella pneumoniae ATCC 10031 (Kp).
Procedure, shortened: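 Serial 2-fold agar dilution in Mueller Hinton medium, run side by side with reference quinolones.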

Proteus vulgaris = experiment: In vitro antibacterial activity measured as minimum inhibitory concentration was evaluated on proteus vulgaris ATCC 8427 (Pv).; procedure, shortened: as §1
Pseudomonas aeruginosa [1] = experiment: In vitro antibacterial activity measured as minimum inhibitory concentration was evaluated on Pseudomonas aeruginosa ATCC 10145 (Pa).; procedure, shortened: as §1
Staphylococcus aureus [2] = experiment: In vitro antibacterial activity measured as minimum inhibitory concentration was evaluated on Staphylococcus aureus ATCC 25178 (Sa).; procedure, shortened: as §1
[3] = test system: Staphylococcus epidermidis; experiment: In vitro antibacterial activity measured as minimum inhibitory concentration was evaluated on Staphylococcus epidermidis ATCC 155-1 (Se).; procedure, shortened: as §1
Enterococcus faecalis = experiment: In vitro antibacterial activity measured as minimum inhibitory concentration was evaluated on Streptococcus faecalis ATCC 10541 (Sf).; procedure, shortened: as §1
Escherichia coli [4] = experiment: In vitro antibacterial activity measured as minimum inhibitory concentration, was evaluated on Escherichia coli ATCC 23559(Ec).; procedure, shortened: as §1
Morganella morganii = experiment: In vitro antibacterial activity measured as minimum inhibitory concentration was evaluated on morganella morganii ATCC 8019 (Mm).; procedure, shortened: as §1
Pseudomonas aeruginosa [5] = experiment: In vivo efficacy as ED50 against Pseudomonas aeruginosa HS-116 by oral administration in mice.
Procedure, shortened: (§2)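 Mice, 4 groups of 10, infected intraperitoneally with slightly more than the LD100 of the organism. A single oral dose was given immediately after infection, with four doses (one per group) chosen from in vitro activity. Survival was scored after one week. ED50 (total dose, mg/kg, protecting 50%) was interpolated among group survival rates.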

Staphylococcus aureus [6] = experiment: In vivo efficacy as ED50 against Staphylococcus aureus HS-93 by oral administration in mice.; procedure, shortened: as §2
Escherichia coli [7] = experiment: In vivo efficacy as ED50 against Escherichia coli HM-42 by oral administration in mice.; procedure, shortened: as §2
[8] = Bacillus cereus, ATCC 11778, read-out: MIC
[9] = Bacillus subtilis, ATCC 6633, read-out: MIC
[10] = Enterobacter cloacae, ATCC 23355, read-out: MIC
[11] = Klebsiella pneumoniae, ATCC 10031, read-out: MIC
[12] = Proteus vulgaris, ATCC 8427, read-out: MIC
[13] = Pseudomonas aeruginosa, ATCC 10145, read-out: MIC
[14] = Staphylococcus aureus, ATCC 25178, read-out: MIC
[15] = Staphylococcus epidermidis, ATCC 155-1, read-out: MIC
[16] = Enterococcus faecalis, ATCC 10541, read-out: MIC
[17] = Escherichia coli, ATCC 23559, read-out: MIC
[18] = Morganella morganii, ATCC 8019, read-out: MIC
[19] = Pseudomonas aeruginosa, po, read-out: ED50
[20] = Staphylococcus aureus, po, read-out: ED50
[21] = Escherichia coli, po, read-out: ED50

SMILES	MIC (Bacillus cereus; [8])	MIC (Bacillus subtilis; [9])	MIC (Enterobacter cloacae; [10])	MIC (Klebsiella pneumoniae; [11])	MIC (Proteus vulgaris; [12])	MIC (Pseudomonas aeruginosa [1]; [13])	MIC (Staphylococcus aureus [2]; [14])	MIC [3, 15]	MIC (Enterococcus faecalis; [16])	MIC (Escherichia coli [4]; [17])	MIC (Morganella morganii; [18])	ED50 (Pseudomonas aeruginosa [5]; [19])	ED50 (Staphylococcus aureus [6]; [20])	ED50 (Escherichia coli [7]; [21])	also measured
C[C@@H]1[C@@H](N)CN1c1c(F)c(N)c2c(=O)c(C(=O)O)cn(-c3ccc(F)cc3F)c2c1F	0.12 µg/mL (≈ 0.275 µM)	0.03 µg/mL (≈ 0.0687 µM)	0.12 µg/mL (≈ 0.275 µM)	0.25 µg/mL (≈ 0.573 µM)	0.5 µg/mL (≈ 1.15 µM)	0.5 µg/mL (≈ 1.15 µM)	0.06 µg/mL (≈ 0.137 µM)	0.12 µg/mL (≈ 0.275 µM)	0.12 µg/mL (≈ 0.275 µM)	0.03 µg/mL (≈ 0.0687 µM)	0.12 µg/mL (≈ 0.275 µM)				
CC1C(N)CN1c1nc2c(cc1F)c(=O)c(C(=O)O)cn2C1CC1 (stereo not given)	0.06 µg/mL (≈ 0.181 µM)	0.03 µg/mL (≈ 0.0903 µM)	0.03 µg/mL (≈ 0.0903 µM)	0.03 µg/mL (≈ 0.0903 µM)	0.06 µg/mL (≈ 0.181 µM)	0.5 µg/mL (≈ 1.5 µM)				0.03 µg/mL (≈ 0.0903 µM)	0.03 µg/mL (≈ 0.0903 µM)	95 mg/kg	13.8 mg/kg	3.5 mg/kg	
Cc1c(F)c(N2C[C@H](N)[C@H]2C)nc2c1c(=O)c(C(=O)O)cn2C1CC1	0.25 µg/mL (≈ 0.722 µM)	0.25 µg/mL (≈ 0.722 µM)	0.12 µg/mL (≈ 0.346 µM)	0.12 µg/mL (≈ 0.346 µM)	0.25 µg/mL (≈ 0.722 µM)	0.5 µg/mL (≈ 1.44 µM)	0.12 µg/mL (≈ 0.346 µM)	0.12 µg/mL (≈ 0.346 µM)	0.12 µg/mL (≈ 0.346 µM)	0.12 µg/mL (≈ 0.346 µM)	0.12 µg/mL (≈ 0.346 µM)				
Cc1c(F)c(N2C[C@H](N)[C@H]2C)nc2c1c(=O)c(C(=O)O)cn2-c1ccc(F)cc1F	0.06 µg/mL (≈ 0.143 µM)	0.015 µg/mL (≈ 0.0359 µM)	0.12 µg/mL (≈ 0.287 µM)	0.12 µg/mL (≈ 0.287 µM)	1 µg/mL (≈ 2.39 µM)	0.5 µg/mL (≈ 1.2 µM)	0.06 µg/mL (≈ 0.143 µM)	0.06 µg/mL (≈ 0.143 µM)	0.25 µg/mL (≈ 0.598 µM)	0.06 µg/mL (≈ 0.143 µM)	0.25 µg/mL (≈ 0.598 µM)				
C[C@@H]1[C@H](N)CN1c1c(F)cc2c(=O)c(C(=O)O)cn(C3CC3)c2c1F (stereo in doubt; 23c)															MIC (Bacillus cereus): 0.06 µg/mL (≈ 0.172 µM); MIC (Bacillus subtilis): 0.03 µg/mL (≈ 0.0859 µM); MIC (Enterobacter cloacae): 0.03 µg/mL (≈ 0.0859 µM); MIC (Klebsiella pneumoniae): 0.03 µg/mL (≈ 0.0859 µM); ED50 (Pseudomonas aeruginosa [5]): 117 mg/kg; ED50 (Staphylococcus aureus [6]): 5.4 mg/kg; ED50 (Escherichia coli [7]): 6.1 mg/kg; MIC (Proteus vulgaris): 0.12 µg/mL (≈ 0.344 µM); MIC (Pseudomonas aeruginosa [1]): 0.5 µg/mL (≈ 1.43 µM); MIC (Staphylococcus aureus [2]): 0.06 µg/mL (≈ 0.172 µM); MIC [3]: 0.12 µg/mL (≈ 0.344 µM); MIC (Enterococcus faecalis): 0.5 µg/mL (≈ 1.43 µM); MIC (Escherichia coli [4]): 0.03 µg/mL (≈ 0.0859 µM); MIC (Morganella morganii): 0.06 µg/mL (≈ 0.172 µM)
C[C@H]1[C@@H](N)CN1c1c(F)cc2c(=O)c(C(=O)O)cn(C3CC3)c2c1F	0.25 µg/mL (≈ 0.716 µM)	0.25 µg/mL (≈ 0.716 µM)	0.25 µg/mL (≈ 0.716 µM)	0.25 µg/mL (≈ 0.716 µM)	1 µg/mL (≈ 2.86 µM)	2 µg/mL (≈ 5.73 µM)	0.25 µg/mL (≈ 0.716 µM)	1 µg/mL (≈ 2.86 µM)	2 µg/mL (≈ 5.73 µM)	0.25 µg/mL (≈ 0.716 µM)	0.25 µg/mL (≈ 0.716 µM)				
CC1COc2c(N3CC(C)(N)C3)c(F)cc3c(=O)c(C(=O)O)cn1c23 (single isomer, unassigned)	4 µg/mL (≈ 11.5 µM)	2 µg/mL (≈ 5.76 µM)	4 µg/mL (≈ 11.5 µM)	8 µg/mL (≈ 23 µM)	8 µg/mL (≈ 23 µM)	32 µg/mL (≈ 92.1 µM)	4 µg/mL (≈ 11.5 µM)	4 µg/mL (≈ 11.5 µM)	4 µg/mL (≈ 11.5 µM)	8 µg/mL (≈ 23 µM)	8 µg/mL (≈ 23 µM)				

Further lines, with some results ahead:

MIC (Bacillus cereus; [8])	MIC (Bacillus subtilis; [9])	MIC (Enterobacter cloacae; [10])	MIC (Klebsiella pneumoniae; [11])	MIC (Proteus vulgaris; [12])	MIC (Pseudomonas aeruginosa [1]; [13])	MIC (Staphylococcus aureus [2]; [14])	MIC [3, 15]	MIC (Enterococcus faecalis; [16])	MIC (Escherichia coli [4]; [17])	MIC (Morganella morganii; [18])	SMILES	ED50 (Pseudomonas aeruginosa [5]; [19])	ED50 (Staphylococcus aureus [6]; [20])	ED50 (Escherichia coli [7]; [21])	also measured
0.12 µg/mL (≈ 0.332 µM)	0.06 µg/mL (≈ 0.166 µM)	0.06 µg/mL (≈ 0.166 µM)	0.015 µg/mL (≈ 0.0415 µM)	0.5 µg/mL (≈ 1.38 µM)	1 µg/mL (≈ 2.77 µM)	0.12 µg/mL (≈ 0.332 µM)	0.12 µg/mL (≈ 0.332 µM)	0.5 µg/mL (≈ 1.38 µM)	0.015 µg/mL (≈ 0.0415 µM)	0.06 µg/mL (≈ 0.166 µM)	CNC1(C)CN(c2c(F)cc3c(=O)c(C(=O)O)cn4c3c2OC[C@@H]4C)C1				
	0.06 µg/mL (≈ 0.178 µM)	0.06 µg/mL (≈ 0.178 µM)			1 µg/mL (≈ 2.96 µM)			1 µg/mL (≈ 2.96 µM)	0.06 µg/mL (≈ 0.178 µM)	0.06 µg/mL (≈ 0.178 µM)	CCn1cc(C(=O)O)c(=O)c2cc(F)c(N3CC(N)C3C)c(F)c21 (stereo not given)	56 mg/kg	5.1 mg/kg	4 mg/kg	
0.06 µg/mL (≈ 0.181 µM)	0.03 µg/mL (≈ 0.0905 µM)	0.03 µg/mL (≈ 0.0905 µM)	0.03 µg/mL (≈ 0.0905 µM)	0.06 µg/mL (≈ 0.181 µM)					0.015 µg/mL (≈ 0.0453 µM)	0.03 µg/mL (≈ 0.0905 µM)	CC1C(N)CN1c1cc2c(cc1F)c(=O)c(C(=O)O)cn2C1CC1 (stereo not given)	108 mg/kg	22.3 mg/kg	3.5 mg/kg	
